Sampled rows, rich in hits. Any-hit rate of the full collection: about 2.5%.
MEKK2wt PB1 HTS: raises or lowers MEK5 binding to wildtype human MEKK2 PB1 domain. bead flow cytometry, Alexa488-MEK5 binding to MEKK2 WT; actives lie on both sides. binding response (% of control), % at 10 µM. 1.1% of 290,000 active. AID 1531; in the data active means binding response below about 67% or above about 130%
ABCG2 inh: blocks JC-1 efflux by human ABCG2 transporter; IgMXP3 cells, flow cytometry; inhibition, % at 6.6 µM; 0.1% of 190,000 active; Q9UNQ0;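 active means inhibition above 80%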;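 further: 0% = DMSO and 100% = nicardipine control wells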
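Test system: IgMXP3 (ABCG2) plus far-red-tagged CCRF-Adr (ABCB1) cells. Reagent: JC-1 dye as substrate. Timing: 10 min exposure at 25 °C with rotation, no wash. Measured by: flow cytometric JC-1 green MFI at 530 nm. Read-out: percent efflux inhibition, scaled nicardipine 100% to DMSO 0%. Control set: nicardipine and DMSO wells.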
ABCB1 block: inhibitors of human ABCB1 transporter, ABCG2 counter-screen; inhibition, % at 6.6 µM; AID 1326; P08183; 0.067% of 190,000 active; CCRF-Adr cells, JC-1 efflux, flow cytometry; in the data active means inhibition above about 40%;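 further: 0% = vehicle and 100% = reference inhibitor; higher value means more JC-1 retained so stronger ABCB1 efflux block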
Target sequence (P08183 whole entry, looked up): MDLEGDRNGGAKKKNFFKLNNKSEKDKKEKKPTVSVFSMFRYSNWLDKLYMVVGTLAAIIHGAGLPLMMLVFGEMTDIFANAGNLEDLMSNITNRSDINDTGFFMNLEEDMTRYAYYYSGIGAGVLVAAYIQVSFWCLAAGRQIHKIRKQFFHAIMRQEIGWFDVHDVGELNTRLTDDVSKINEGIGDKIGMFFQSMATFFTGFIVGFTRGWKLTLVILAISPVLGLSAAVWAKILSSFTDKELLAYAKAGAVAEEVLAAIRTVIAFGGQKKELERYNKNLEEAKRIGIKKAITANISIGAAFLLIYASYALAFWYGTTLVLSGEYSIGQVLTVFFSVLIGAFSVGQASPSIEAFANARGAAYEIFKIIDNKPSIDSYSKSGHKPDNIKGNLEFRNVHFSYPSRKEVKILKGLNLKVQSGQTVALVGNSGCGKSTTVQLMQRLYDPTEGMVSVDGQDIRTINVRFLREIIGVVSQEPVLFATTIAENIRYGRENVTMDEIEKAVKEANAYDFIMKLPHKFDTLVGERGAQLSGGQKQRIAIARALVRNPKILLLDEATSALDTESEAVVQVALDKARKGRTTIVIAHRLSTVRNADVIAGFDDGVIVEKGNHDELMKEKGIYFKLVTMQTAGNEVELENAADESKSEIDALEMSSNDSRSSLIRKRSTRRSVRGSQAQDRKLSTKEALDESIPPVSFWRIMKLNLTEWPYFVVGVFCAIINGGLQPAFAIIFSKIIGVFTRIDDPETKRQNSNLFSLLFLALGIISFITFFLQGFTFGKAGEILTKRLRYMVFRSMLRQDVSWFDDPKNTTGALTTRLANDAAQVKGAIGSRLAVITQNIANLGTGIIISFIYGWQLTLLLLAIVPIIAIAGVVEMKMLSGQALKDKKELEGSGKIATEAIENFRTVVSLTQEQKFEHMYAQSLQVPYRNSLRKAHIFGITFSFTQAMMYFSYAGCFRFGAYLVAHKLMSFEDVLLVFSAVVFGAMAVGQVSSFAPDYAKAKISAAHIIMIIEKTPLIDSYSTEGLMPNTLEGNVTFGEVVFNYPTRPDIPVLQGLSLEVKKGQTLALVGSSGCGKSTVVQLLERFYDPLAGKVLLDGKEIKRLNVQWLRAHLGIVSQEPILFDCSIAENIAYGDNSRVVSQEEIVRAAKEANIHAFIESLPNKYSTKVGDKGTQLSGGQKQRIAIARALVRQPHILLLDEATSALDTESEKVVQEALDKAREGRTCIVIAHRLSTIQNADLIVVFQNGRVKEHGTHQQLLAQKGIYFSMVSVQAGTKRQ
MEKK3 PB1 HTS: MEKK3-MEK5 PB1 interaction, increase or decrease; bead-based flow cytometry, Alexa488-MEK5 binding to MEKK3; actives lie on both sides; 0 = blocked by unlabeled MEK5, 100 = vehicle; binding response (% of control), % at 10 µM; 1.4% of 290,000 active; AID 1529;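 active means binding response more than 3 SD above or below the average of its plate-row segment, actives on both sides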;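 further: Alexa488 bead fluorescence after subtracting the streptavidin-only scavenger bead signal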
MEKK2 mut-MEK5: signal of MEK5 binding to mutant human MEKK2 PB1 domain; bead flow cytometry, Alexa488-MEK5 binding to MEKK2 mutant; percent response, % at 10 µM; 0.35% of 290,000 active; AID 1530; in the data active means percent response above about 24%, passing the limit was not always enough
Efflux pump mplx: blocks antifungal efflux pumps in multiplex yeast assay | S. cerevisiae Candida pump triplex, Nile Red efflux | inhibition, % at 10 µM | 0.44% of 330,000 active | AID 485275;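 active means plate passing quality check with inhibition over a set limit, or well fluorescence over plate mean plus 4 SD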;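 further: Nile Red retained in pooled yeast measured as flow cytometry median fluorescence; 0% = buffer negative control and 100% = Enniatin B positive control; higher means more Nile Red kept so more efflux inhibition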
MEKK2wt confirm: raises or lowers MEK5 binding to wildtype human MEKK2, retest. shares compounds with MEKK3 PB1 HTS. bead flow cytometry, Alexa488-MEK5 binding to MEKK2 WT; actives lie on both sides. binding response (% of control), % at 10 µM. 2.4% of 5,900 active; in the data active means binding response below about 16% or above about 210%; inactive means in between
MEKK2mut-MEK5: signal of MEK5 binding to mutant human MEKK2, retest; shares compounds with MEKK3 PB1 HTS; bead flow cytometry, Alexa488-MEK5 binding to MEKK2 mutant; percent response, % at 10 µM; 2% of 5,900 active; in the data active means percent response mostly above about 71%, no sharp cut-off; inactive means mostly below about 38%;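 further: higher means compound restores mutant binding toward wildtype level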
MEKK3-MEK5 inh: MEKK3-MEK5 PB1 inhibition, single concentration confirmation; AID 1894; shares compounds with MEKK3 PB1 HTS; bead flow cytometry, Alexa488-MEK5 binding to MEKK3; hits give low values; 1.8% of 5,900 active; binding response (% of control), % at 10 µM;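 active means binding response below 72% of control, or above a set upper limit, though filed actives all read lower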;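 further: 100% = DMSO only wells and 0% = binding blocked by excess unlabeled MEK5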
An asterisk follows results filed as active; x = not tested or not shown; [ ] = remark or other dose.

SMILES | MEKK2wt PB1 HTS | ABCG2 inh | ABCB1 block | MEKK3 PB1 HTS | MEKK2 mut-MEK5 | Efflux pump mplx | MEKK2wt confirm | MEKK2mut-MEK5 | MEKK3-MEK5 inh
COc1ccc(CN2CCN(Cc3ccc(Br)cc3)CC2)c(OC)c1OC | 97 | x | x | 89 | -12 | 1 | x | x | x
O=C(Cn1cc[n+](CC(=O)c2ccc(Cl)cc2Cl)c1)c1ccc(Cl)cc1Cl | 174* | x | x | 109 | 39 | 0 | 153 | 24 | 108
O=C(NCC(c1ccco1)N1CCCCC1)c1ccc(COc2ccccc2)cc1 (stereo not drawn) | x | x | x | x | x | 0 | x | x | x
COc1ccc(C[C@H]2CN3C(=NC[C@@H]3Cc3ccccc3)N2C[C@H](C)NC(=O)CCC2CCCCC2)cc1 | 92 | x | x | 109 | 7 | x | x | x | x
COc1cccc(/C=N/n2c(CO)nc3ccccc32)c1OC | 77 | 5 | 1 | 71*[inhibitor] | -8 | 0 | 106 | 5 | 103
N#CC1(NC(=O)CSc2nnc3n2CCCCC3)CCCCC1 | x | x | x | x | x | 0 | x | x | x
COc1cc(OC)c(OC)cc1CCC(C)NCCC(c1ccccc1)c1ccccc1 (stereo not drawn) | 166* | x | x | 111 | 18 | 0 | 120 | 6 | 99
CCC(C(=O)OC(C)C)c1ccc2ccccc2c1 (stereo not drawn) | x | x | x | x | x | 0 | x | x | x
Cc1[nH]n(-c2ccc([N+](=O)[O-])cc2)c(=O)c1C=NCCN1CCN(C(=O)c2ccc(F)cc2)CC1 | x | 5 | 1 | x | x | 0 | x | x | x
COC(=O)c1ccc(CSc2nnc(-c3ccc4c(c3)OCO4)n2-c2ccccc2)o1 | 109 | 2 | 1 | 131* | 4 | 0 | 104 | 3 | 105
CCCCCCCCCCn1ccc(=N)cc1 | 148* | x | x | 125 | 30 | 1 | 126 | 21 | 108
Cc1onc(-c2ccccc2)c1-c1ccnc(N)n1 | 105 | x | x | 95 | -11 | 0 | x | x | x
CCCCCn1c(=O)[nH]c2cc(C(=O)N3CCN(C(=O)OCC)CC3)ccc2c1=O | 107 | x | x | 106 | 6 | 0 | x | x | x
O=C(NCCCN1CCCC1)c1ccc2c(c1)N(Cc1ccc(F)cc1)C(=O)c1ccccc1S2=O (stereo not drawn) | 126 | x | x | 101 | 5 | 0 | x | x | x
Cc1cc(C)nc(NS(=O)(=O)c2ccccc2)n1 | 100 | -3 | 0 | 104 | 1 | 0 | x | x | x
CCN(CC)C(=N)/C(C#N)=N/Nc1ccc(C)cc1 | 104 | x | x | 108 | 2 | 0 | x | x | x
O=C(Nc1ccc2c(c1)CCC2)c1ccccc1F | 103 | -5 | 0 | 135* | 0 | 0 | 104 | 4 | 104
C=CCNC(=S)N/N=C(\C)c1cc(OC)c(OC)c(OC)c1 | 106 | 13 | 1 | 137* | 0 | 0 | 105 | 1 | 105
COCCCn1c(SCC(=O)OC2CCCCC2)nnc1-c1ccco1 | 95 | 2 | 1 | 99 | -2 | 0 | x | x | x
O=C(C1=C(Nc2ccccc2)c2ccccc2S(=O)(=O)N1)c1ccccc1 | 85 | -1 | 0 | 64*[inhibitor] | -2 | 1 | 95 | -7 | 103
CCN1CCN(c2cc(C)c3cc(NC(=O)Cc4ccc(OC)c(OC)c4)ccc3n2)CC1 | 123 | -3 | -1 | 111 | 26* | 0 | 118 | 29 | 104
O=c1cc(-c2ccc3c(c2)OCCO3)oc2ccc(Cl)cc12 | 104 | 12 | 1 | 137* | 0 | 0 | 96 | 1 | 100
CCC(Oc1ccc(Br)cc1Cl)C(=O)Nc1nnc(C2CC2)s1 (stereo not drawn) | 101 | x | x | 97 | 8 | -2 | x | x | x
Cc1ccccc1NC(=O)COC(=O)C1(C)CC1(Cl)Cl (stereo not drawn) | 1.0*[inhibitor] | 6 | 0 | 2.0*[inhibitor] | -20 | 0 | 93 | -10 | 89
Clc1ccccc1/C=N/NC1=Nc2cccc3cccc1c23 | 102 | -9 | -1 | 106 | 2 | 0 | x | x | x
SMILES | MEKK2wt PB1 HTS | ABCG2 inh | ABCB1 block | MEKK3 PB1 HTS | MEKK2 mut-MEK5 | Efflux pump mplx | MEKK2wt confirm | MEKK2mut-MEK5 | MEKK3-MEK5 inh
COc1ccc(/C=N/NC(=S)NC2CCS(=O)(=O)C2)cc1OC (stereo not drawn) | 117 | 0 | 0 | 123* | 12 | 0 | 103 | -1 | 99
C/C(=N\NC(=O)c1ccc(Cl)cc1)c1ccc(N2CCOCC2)cc1 | 93 | 3 | 1 | 91 | -2 | 0 | x | x | x
CC(Nc1ccc2c(c1)OCCO2)C(=O)N1c2ccccc2CC1C (stereo not drawn) | 98 | 3 | 0 | 95 | -1 | 0 | x | x | x
CC12CC3(C)CC(C)(C1)CC(C(=O)NC(=S)N1CCCC1)(C2)C3 | 94 | 3 | 0 | 96 | -7 | 0 | x | x | x
CCN1CCN(Cc2c(O)ccc3c2O/C(=C\C=C\c2ccccc2)C3=O)CC1 | 92 | 1 | 1 | 103 | -1 | 0 | x | x | x
CN(C)c1ccc(/C=N/NC(=O)c2ccc(NC(=O)c3ccccc3)cc2)cc1 | 80 | x | x | 73*[inhibitor] | -37 | 0 | 99 | 0 | 99
Cc1nn(CC(=O)OCCOc2ccc(Br)cc2)c(C)c1[N+](=O)[O-] | 66 | 0 | 0 | 50*[inhibitor] | -4 | 0 | 101 | 1 | 99
COCCCC1CCN(Cc2cn[nH]c2-c2cc(OC)c(OC)c(OC)c2)CC1 | 100 | 1 | 0 | 97 | -2 | 0 | x | x | x
Cc1ccc(S(=O)(=O)c2cccc(S(=O)(=O)N3CCOCC3)c2)cc1S(=O)(=O)N1CCOCC1 | 2.0*[inhibitor] | 3 | 1 | 2.0*[inhibitor] | -15 | 0 | 97 | -8 | 95
O=C(Nc1c(C(=O)C2CC2)oc2ccccc12)c1ccc(Cl)cc1 | 111 | 4 | 1 | 145* | 1 | 0 | 102 | 5 | 102
COc1ccccc1CNC(=O)C(=O)NCC(c1ccco1)N1CCOCC1 (stereo not drawn) | 96 | 1 | 1 | 105 | -1 | 0 | x | x | x
CCN(CC)c1ccc2cc(-c3nnc(-c4ccccc4)o3)c(=O)oc2c1 | 60*[inhibitor] | 0 | 34 | 89 | -3 | 0 | 75 | -14 | 94
O=S(=O)(c1ccc(Cl)cc1)N1CCc2ccccc21 | 66 | x | x | 102 | 46* | 1 | 104 | 3 | 103

Compound activity deposited in PubChem BioAssay by NMMLSC.
